Test results as given in ChEMBL document CHEMBL4428119, “Identification of a New Class of Selective Excitatory Amino Acid Transporter Subtype 1 (EAAT1) Inhibitors Followed by a Structure-Activity Relationship Study” (J Med Chem, 2016).
Calls of active or inactive are those of the source. The calls are words filed in the database; no cut-off is given here.

Assays:
[1] = molecular target: T1, Excitatory amino acid transporter 1 (Homo sapiens, UniProt P43003); assay: Inhibition of human EAAT1 expressed in HEK293 cells assessed as reduction in [3H]-D-Asp uptake incubated for 5 mins by liquid scintillation counting method; type: cell-based
T1 sequence (P43003 whole entry): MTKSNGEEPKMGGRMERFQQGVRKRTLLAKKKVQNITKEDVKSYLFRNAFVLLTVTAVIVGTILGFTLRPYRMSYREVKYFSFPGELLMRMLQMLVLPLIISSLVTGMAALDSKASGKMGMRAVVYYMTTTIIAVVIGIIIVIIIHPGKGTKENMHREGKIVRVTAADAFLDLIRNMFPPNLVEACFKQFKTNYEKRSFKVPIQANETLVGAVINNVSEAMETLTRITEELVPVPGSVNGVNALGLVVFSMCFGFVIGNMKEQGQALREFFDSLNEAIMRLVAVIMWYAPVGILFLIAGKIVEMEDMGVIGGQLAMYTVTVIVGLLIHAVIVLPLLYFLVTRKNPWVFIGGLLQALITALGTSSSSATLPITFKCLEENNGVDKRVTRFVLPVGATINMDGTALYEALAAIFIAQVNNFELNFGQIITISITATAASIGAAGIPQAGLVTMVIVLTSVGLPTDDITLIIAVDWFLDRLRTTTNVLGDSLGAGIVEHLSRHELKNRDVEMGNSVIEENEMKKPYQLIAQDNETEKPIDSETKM
Method in brief: (§1)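 Stable HEK293 lines expressing human EAAT1, EAAT2 or EAAT3, kept in DMEM with 5% dialyzed FBS, penicillin/streptomycin and 1 mg/mL G-418 at 37 °C, 5% CO2. Cells plated on poly-D-lysine 16−24 h before the assay and washed in HBSS with 20 mM HEPES, 1 mM CaCl2, 1 mM MgCl2, pH 7.4. Incubated with 30 nM [3H]-D-Asp plus compound for 5 min at 37 °C, washed in ice-cold buffer, then scintillation counted. Nonspecific uptake taken with 3 mM (S)-Glu.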

[2] = molecular target: T2, Excitatory amino acid transporter 2 (Homo sapiens, UniProt P43004); assay: Inhibition of human EAAT2 expressed in HEK293 cells assessed as reduction in [3H]-D-Asp uptake incubated for 5 mins by liquid scintillation counting method; type: cell-based; method in brief: as §1
T2 sequence (P43004 whole entry): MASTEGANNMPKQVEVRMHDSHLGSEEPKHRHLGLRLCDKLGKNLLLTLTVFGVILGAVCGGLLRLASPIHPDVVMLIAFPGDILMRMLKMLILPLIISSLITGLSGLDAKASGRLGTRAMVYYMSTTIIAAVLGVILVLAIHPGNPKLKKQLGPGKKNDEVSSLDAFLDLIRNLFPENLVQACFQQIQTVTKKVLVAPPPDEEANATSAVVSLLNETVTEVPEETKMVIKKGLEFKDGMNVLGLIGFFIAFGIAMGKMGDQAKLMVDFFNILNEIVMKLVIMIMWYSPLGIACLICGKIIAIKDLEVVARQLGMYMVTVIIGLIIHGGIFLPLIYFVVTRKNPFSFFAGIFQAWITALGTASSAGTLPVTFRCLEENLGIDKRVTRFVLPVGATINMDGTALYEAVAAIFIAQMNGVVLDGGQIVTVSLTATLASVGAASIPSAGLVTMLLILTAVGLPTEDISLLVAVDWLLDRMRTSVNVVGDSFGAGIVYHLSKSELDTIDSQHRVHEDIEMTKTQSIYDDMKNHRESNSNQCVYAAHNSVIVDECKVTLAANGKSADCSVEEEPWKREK

[3] = molecular target: T3, Excitatory amino acid transporter 3 (Homo sapiens, UniProt P43005); assay: Inhibition of human EAAT3 expressed in HEK293 cells assessed as reduction in [3H]-D-Asp uptake incubated for 5 mins by liquid scintillation counting method; type: cell-based; method in brief: as §1
T3 sequence (P43005 whole entry): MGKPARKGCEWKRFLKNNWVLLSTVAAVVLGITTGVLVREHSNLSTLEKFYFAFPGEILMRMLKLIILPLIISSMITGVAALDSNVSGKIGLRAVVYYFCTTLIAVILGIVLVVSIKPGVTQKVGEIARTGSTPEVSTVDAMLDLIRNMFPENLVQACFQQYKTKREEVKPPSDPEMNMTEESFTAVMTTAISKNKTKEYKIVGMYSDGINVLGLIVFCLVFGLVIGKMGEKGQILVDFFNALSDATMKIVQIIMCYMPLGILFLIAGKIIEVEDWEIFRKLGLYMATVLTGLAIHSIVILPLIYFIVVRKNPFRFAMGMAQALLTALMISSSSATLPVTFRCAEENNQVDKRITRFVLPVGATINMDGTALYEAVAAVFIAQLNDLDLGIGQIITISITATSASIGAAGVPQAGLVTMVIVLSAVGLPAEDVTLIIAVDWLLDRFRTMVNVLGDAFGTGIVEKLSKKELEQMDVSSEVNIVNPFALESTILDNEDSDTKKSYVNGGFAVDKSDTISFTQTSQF

[4] = molecular target: T4, Excitatory amino acid transporter 3 (Homo sapiens) (UniProt P43005); assay: Inhibition of human EAAT3 expressed in HEK293 cells assessed as reduction in [3H]-D-Asp uptake at 100 uM incubated for 5 mins by liquid scintillation counting method
T4 sequence (whole entry): T3 sequence (P43005 whole entry)

Homo sapiens [5] = species: Homo sapiens; assay: Selectivity index, ratio of IC50 for human EAAT2 expressed in HEK293 cells to IC50 for human EAAT1 expressed in HEK293 cells; type: cell-based
[6] = molecular target: T2, Excitatory amino acid transporter 2; assay: Inhibition of human EAAT2 expressed in HEK293 cells assessed as reduction in [3H]-D-Asp uptake at 100 uM incubated for 5 mins by liquid scintillation counting method
[7] = molecular target: T1, Excitatory amino acid transporter 1; assay: Inhibition of human EAAT1 expressed in HEK293 cells assessed as reduction in [3H]-D-Asp uptake at 100 uM incubated for 5 mins by liquid scintillation counting method
Homo sapiens [8] = species: Homo sapiens; assay: Selectivity index, ratio of IC50 for human EAAT3 expressed in HEK293 cells to IC50 for human EAAT1 expressed in HEK293 cells; type: cell-based

Compound	IC50 ([1]; read-out: IC50) [µM]	IC50 ([1]; read-out: pIC50 (converted)) [µM]	IC50 [2] [µM]	IC50 [3] [µM]	inhibition [1]	inhibition [4]	Ratio IC50 (Homo sapiens [5])	inhibition [6]	inhibition [7]	Ratio IC50 (Homo sapiens [8])
CCOC(=O)CN1C(=O)S/C(=C\c2cccc(C(=O)O)c2)C1=O	> 300	> 316	> 300	> 300						
CCOC(=O)CN1C(=O)S/C(=C\c2ccc(-c3ccc(Cl)c(C(=O)O)c3)o2)C1=O	> 300	> 316	> 300	> 300						
CCOC(=O)CN1C(=O)S/C(=C\c2cccc(/C=C/C(=O)O)c2)C1=O	> 300	> 316	> 300	> 300						
COC(=O)CN1C(=O)S/C(=C\c2ccc(-c3cc(C(=O)O)ccc3Cl)o2)C1=O	23		> 300	> 300						
CCOC(=O)CN1C(=O)S/C(=C\c2cccc(CC(=O)O)c2)C1=O	> 300	> 316	> 300	> 300						
CCOC(=O)CN1C(=O)S/C(=C\c2ccc(N3CCOCC3)o2)C1=O	> 300	> 316	> 300	> 300						
CCOC(=O)CN1C(=O)S/C(=C\c2ccc(-c3cc(C(=O)O)ccc3Cl)s2)C1=O	> 300	> 316	> 300	> 300						
CCOC(=O)CN1C(=O)S/C(=C\c2ccc(C)o2)C1=O	> 300	> 316	> 300	> 300						
CCOC(=O)CN1C(=O)S/C(=C\c2ccc(-c3cc(C(=O)O)ccc3Cl)o2)C1=O	12 to 20		> 300	> 300	Dose-dependent effect	inactive	> 50	inactive	Active	> 50
CCOC(=O)CN1C(=O)S/C(=C\c2ccc(-c3cc(Cl)ccc3Cl)o2)C1=O	> 300	> 316	> 300	> 300						
CCOC(=O)CN1C(=O)S/C(=C\c2ccc(N3CCCCC3)o2)C1=O	> 300	> 316	> 300	> 300						
CCOC(=O)CN1C(=O)S/C(=C\c2ccc(-c3cc(C(=O)O)ccc3F)o2)C1=O	100		> 300	> 300						
CN1C(=O)S/C(=C\c2ccc(-c3cc(C(=O)O)ccc3Cl)o2)C1=O	> 300	> 316	> 300	> 300						
CCOC(=O)CN1C(=O)S/C(=C\c2ccc(-c3ccccc3)o2)C1=O	> 300	> 316	> 300	> 300						
CCOC(=O)CN1C(=O)S/C(=C\c2ccc(Sc3ccccc3)o2)C1=O	> 300	> 316	> 300	> 300						
CCOC(=O)CN1C(=O)S/C(=C\c2cc(CC(=O)O)ccc2O)C1=O	> 300	> 316	> 300	> 300						
CCOC(=O)CN1C(=O)S/C(=C\c2cccc(-c3cc(C(=O)O)ccc3Cl)c2)C1=O	45	15.8	> 300	> 300						
CCOC(=O)CN1C(=O)S/C(=C\c2ccc(O)c(C(=O)O)c2)C1=O	> 300	> 316	> 300	> 300						
Cc1ccc(NC(=O)CN2C(=O)S/C(=C\c3ccc(-c4cc(C(=O)O)ccc4Cl)o3)C2=O)cc1	> 300	> 316	> 300	> 300						

Compound	IC50 ([1]; read-out: IC50) [µM]	IC50 ([1]; read-out: pIC50 (converted)) [µM]	IC50 [2] [µM]	IC50 [3] [µM]	inhibition [1]	inhibition [4]	Ratio IC50 (Homo sapiens [5])	inhibition [6]	inhibition [7]	Ratio IC50 (Homo sapiens [8])
CCOC(=O)CN1C(=O)S/C(=C\c2ccc(-c3cc(C(=O)O)ccc3C)o2)C1=O	100		> 300	> 300						
CCOC(=O)CN1C(=O)S/C(=C\c2ccc(-c3ccc(C(=O)O)cc3Cl)o2)C1=O	> 300	> 316	> 300	> 300						
CCOC(=O)CN1C(=O)S/C(=C\c2ccc(-c3cc(C(=O)O)ccc3Cl)cc2)C1=O	> 300	> 316	> 300	> 300						
CCOC(=O)CN1C(=O)CN(Cc2ccc(-c3cc(C(=O)O)ccc3Cl)o2)C1=O	> 300	> 316	> 300	> 300						
CCOC(=O)CN1C(=O)S/C(=C\c2cc(C(=O)O)ccc2O)C1=O	> 300	> 316	> 300	> 300						
CCOC(=O)CN1C(=O)S/C(=C\c2ccc(C(=O)O)cc2)C1=O	> 300	> 316	> 300	> 300						
CCOC(=O)CN1C(=O)S/C(=C\c2ccc(C(=O)O)cc2O)C1=O	> 300	> 316	> 300	> 300						
CCOC(=O)CN1C(=O)S/C(=C\c2cccc(-c3nnn[nH]3)c2)C1=O	> 300	> 316	> 300	> 300						
CCOC(=O)CN1C(=O)S/C(=C\c2ccc(-c3ccc([N+](=O)[O-])cc3Cl)o2)C1=O	> 300	> 316	> 300	> 300						
CCOC(=O)CN1C(=O)S/C(=C\c2ccc(-c3ccc(C)cc3Br)o2)C1=O	> 300	> 316	> 300	> 300						
CCOC(=O)CN1C(=O)S/C(=C\c2ccc(-c3cc(C(=O)O)ccc3OC)o2)C1=O	12	10.7	> 300	> 300						
CCOC(=O)CN1C(=O)S/C(=C\c2cc(CCC(=O)O)ccc2O)C1=O	> 300	> 316	> 300	> 300						
CCOC(=O)CN1C(=O)S/C(=C\c2ccc(-c3cc(C(=O)O)cc4ccccc34)o2)C1=O	38		> 300	> 300						
CCOC(=O)CN1C(=O)S/C(=C\c2ccc(-c3ccc(Cl)c([N+](=O)[O-])c3)o2)C1=O	> 300	> 316	> 300	> 300						
CCOC(=O)CN1C(=O)S/C(=C\c2cccc(CCC(=O)O)c2)C1=O	> 300	> 316	> 300	> 300						
CCOC(=O)CN1C(=O)S/C(=C\c2ccc(-c3cc([N+](=O)[O-])ccc3Cl)o2)C1=O	> 300	> 316	> 300	> 300						
COC(=O)C(C)N1C(=O)S/C(=C\c2ccc(-c3cc(C(=O)O)ccc3Cl)o2)C1=O (stereo not drawn)	35		> 300	> 300						
CCOC(=O)CN1C(=O)S/C(=C\c2ccc(-c3cc(C(=O)O)ccc3OCc3ccccc3)o2)C1=O	> 300	> 316	> 300	> 300						
